This is a sample that favours compounds with a hit; in the whole collection about 2.9% have one here.
TRPC4 inh: blocks the mouse TRPC4 cation channel. HEK293 TRPC4beta/mu-opioid, DAMGO-evoked Fluo4 calcium flux; stronger effect = lower value. B-score at 10 µM. 300,000 tested, 0.39% active;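 active = B-score over 3 SD under the library average, no early fluorescence shift, positive overall ratio signal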
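Signal: kinetic Fluo4 fluorescence imaging of calcium influx. Material: stable TRPC4beta/mu-opioid receptor HEK293 cells. Probe or stimulus: DAMGO in two steps, submaximal then maximal.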
TRPC4 act: opens the mouse TRPC4 cation channel; Q9QUQ5; HEK293 TRPC4beta/mu-opioid, Fluo4 calcium fluorescence; stronger effect = higher value; B-score at 10 µM; 310,000 tested, 0.49% active;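 active = B-score above 5 SD of library B-scores, and initial fluorescence ratio not above library mean plus 5 SD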;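 note: positive B-score marks a calcium rise read as TRPC4 activation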
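Material: HEK293 stable line with TRPC4beta plus mu-opioid receptor; technique: Fluo4 calcium-sensitive dye fluorescence, kinetic, 1 Hz baseline; timing: Fluo4 dye loading 45 min at room temperature, 110 s recording; controls: assay buffer as low control, maximal DAMGO as high control; read-out: integrated baseline-normalised fluorescence ratio, converted to per-well B score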
Kir21 inh: inhibitors of mouse Kir2.1 inward-rectifier potassium channel; HEK293-Kir2.1, FluxOR thallium flux fluorescence; stronger effect = lower value; B-score at 10 µM; P35561; 310,000 tested, 0.85% active; AID 1672;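 active = fluorescence ratio B-score at or below minus 3 SD of library scores, with starting-brightness B-score within 2 SD, cut at about -4.2 in these data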;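 note: channel flux triggered by added potassium and thallium sulfate stimulus; B-score of peak minus minimum fluorescence over baseline after thallium stimulus; more negative B-score means stronger Kir2.1 block with less thallium influx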
TRPC6 activator: activators of mouse TRPC6 channel; Q61143; HEK293-TRPC6 membrane potential dye fluorescence; stronger effect = higher value; B-score at 10 µM; 310,000 tested, 0.13% active; AID 2550;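 active = B-score of the integrated fluorescence ratio above library mean plus 3 SD, and starting fluorescence ratio within library mean plus 5 SD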;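 note: higher score means more depolarization so channel activation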
Target sequence (Q61143 whole entry, looked up): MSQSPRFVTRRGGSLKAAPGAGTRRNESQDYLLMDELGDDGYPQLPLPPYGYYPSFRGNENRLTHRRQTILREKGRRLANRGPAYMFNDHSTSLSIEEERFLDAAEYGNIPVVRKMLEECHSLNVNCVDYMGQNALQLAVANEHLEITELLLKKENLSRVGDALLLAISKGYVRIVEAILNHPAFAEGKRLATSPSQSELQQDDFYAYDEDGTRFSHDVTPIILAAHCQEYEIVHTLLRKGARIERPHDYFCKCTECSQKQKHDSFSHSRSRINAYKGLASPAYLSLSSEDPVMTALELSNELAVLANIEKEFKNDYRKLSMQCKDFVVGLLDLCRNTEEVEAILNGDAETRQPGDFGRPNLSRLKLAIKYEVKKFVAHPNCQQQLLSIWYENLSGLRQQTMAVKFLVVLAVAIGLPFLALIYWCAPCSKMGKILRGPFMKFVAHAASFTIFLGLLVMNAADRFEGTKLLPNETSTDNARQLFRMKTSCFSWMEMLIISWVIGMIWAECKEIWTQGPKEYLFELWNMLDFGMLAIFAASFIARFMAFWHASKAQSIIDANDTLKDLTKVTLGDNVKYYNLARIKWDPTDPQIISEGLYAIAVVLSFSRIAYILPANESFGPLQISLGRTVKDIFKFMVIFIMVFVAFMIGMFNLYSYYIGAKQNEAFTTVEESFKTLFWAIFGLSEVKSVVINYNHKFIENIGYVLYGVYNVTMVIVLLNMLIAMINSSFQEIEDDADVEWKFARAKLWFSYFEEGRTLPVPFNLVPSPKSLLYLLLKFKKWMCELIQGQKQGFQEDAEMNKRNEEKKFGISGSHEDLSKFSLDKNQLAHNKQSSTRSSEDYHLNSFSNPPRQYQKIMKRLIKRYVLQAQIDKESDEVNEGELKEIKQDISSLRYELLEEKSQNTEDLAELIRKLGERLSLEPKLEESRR
TRPC6 inhibitor: inhibitors of mouse TRPC6 channel; 310,000 tested, 1.1% active; HEK293-TRPC6, membrane potential dye, ACh-evoked depolarization; stronger effect = lower value; B-score at 10 µM; AID 2553; Q61143;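 active = B-score under library mean minus 3 SD, initial fluorescence not abnormally high, positive integrated signal ratio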;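 note: B-score derived from integrated fluorescence ratio over the kinetic read; more negative B-score means stronger inhibition of depolarization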
TRPC4 PAM: TRPC4 (mouse) allosteric potentiation; HEK293 TRPC4beta/mu-opioid, DAMGO EC20, Fluo-4 Ca2+ flux; stronger effect = higher value; B-score at 10 µM; Q9QUQ5; 310,000 tested, 0.42% active; AID 2227;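 active = B-score of calcium response area above 5 SD of library B-scores, with initial fluorescence ratio within 5 SD of library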;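 note: B-score of integrated fluorescence ratio over time as area under calcium response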
Numbers without * were called inactive; i = inactive; . = no result given.

SMILES	TRPC4 inh	TRPC4 act	Kir21 inh	TRPC6 activator	TRPC6 inhibitor	TRPC4 PAM
COc1cccc(OC)c1OCCCCN1CCC(Cc2ccccc2)CC1	i	i	0.18	i	i	i
COC(=O)c1ccccc1NC(=O)C1CCN(c2ncnc3c2nc2n3CCCCC2)CC1	i	i	-2.3	i	i	i
Cc1cc(OCc2cc(C(=O)NCC3(C)COC3)no2)cc(C)c1Cl	-6*	i	1.4	i	i	i
CCOC(=O)/C(=C/c1ccc(OC(=O)c2ccncc2)cc1)C(C)=O	i	i	-1	i	i	i
c1ccc(-c2ccc(OCCCNC3CCCC3)cc2)cc1	i	i	-5.8*	i	i	i
COc1ccc(-n2c(CCc3ccccc3)nnc2SCC(=O)NCc2ccccc2)cc1	i	i	-4.9*	i	i	i
OCC1(CCOc2ccccc2)CCN(Cc2cc(Cl)ccc2O)CC1	i	i	-4.6*	i	i	i
O=C(CSCc1cnn(-c2ccccc2)c1-n1cccc1)NCCN1CCOCC1	i	i	-1.3	i	i	i
CC1CCC(C(C)C)C(OC(=O)C[n+]2cc(-c3ccc(Cl)cc3)n3c2CCCCC3)C1 (configuration not stated)	i	i	-8.6*	i	i	i
CN(C)C(=O)N1CCC(C(=O)NCc2ccccc2Cl)CC1	i	i	1.1	i	i	i
COc1ccc(OCCCn2ccnc2)cc1	i	i	-0.11	i	i	i
N#Cc1ccsc1NC(=O)CN(Cc1ccccc1)Cc1ccccc1	i	i	-4.8*	i	i	i
CCOC(=O)C/C(N)=N/N(C)c1ncc(C(F)(F)F)cc1Cl	i	i	-0.93	i	i	i
COCCN(C(=O)COC(=O)C1CCC(C(C)(C)C)CC1)c1c(N)n(Cc2ccccc2)c(=O)[nH]c1=O (configuration not stated)	i	i	0.38	i	i	i
CCCC(=O)N/C(N)=N/c1nc(C)c2ccccc2n1	i	i	-0.07	i	i	19*
O=C(Oc1ccc(/C=N/O)cc1)c1ccccc1	i	i	-5.6*	i	i	i
COc1ccc(NS(=O)(=O)c2csc(C(N)=O)c2)cc1OC	i	i	-0.83	i	i	16*
CC(C)Cc1ccc(C(C)C(=O)Nc2ccc(O)cc2)cc1 (configuration not stated)	i	52*	-0.47	i	i	i
O=C(C1=C[C@H](c2ccc(C(F)(F)F)cc2)C[C@H](OCCCCO)O1)N1CCN(Cc2ccccc2)CC1	i	186*	-0.44	i	i	i
CC1(C)CC(=O)C(C=NCCN2CCN(C(=O)CCl)CC2)=C(O)C1	i	i	0.23	i	i	34*
N#C/C(=C\c1cccc([N+](=O)[O-])c1)C(=O)NCC1CCCO1 (configuration not stated)	i	i	-0.89	i	i	12*
CSCCC(NC(=O)c1ccco1)C(=O)OC(C)C(=O)NC(=O)NC1CCCCC1 (configuration not stated)	i	70*	2.1	i	i	i
O=C1c2c([N+](=O)[O-])cc([N+](=O)[O-])cc2S(=O)N1Cc1ccccc1 (configuration not stated)	i	i	0.05	i	i	i
CCCCC(=O)N1CCN(c2nc3ccc(F)cc3s2)CC1	i	78*	-3	i	i	i
O=C(CSc1ncccn1)N1CCN(C(=O)CSc2ncccn2)CC1	i	i	0	i	i	i
SMILES	TRPC4 inh	TRPC4 act	Kir21 inh	TRPC6 activator	TRPC6 inhibitor	TRPC4 PAM
CCOC(=O)C1=C(C)N(C)C(=S)NC1c1ccccc1 (configuration not stated)	i	i	-1.6	i	i	i
CC(=O)Nc1ccc(N2CCN(Cc3ccccc3)CC2)cc1	i	i	0.69	i	i	i
O=C(COc1ccc(Br)cc1Br)NNC(=O)c1cccs1	i	i	-0.53	i	i	i
CC(C)(C)C1CC=C2C(C#N)=C(N)C(C#N)(C#N)C(c3cccs3)C2C1 (configuration not stated)	i	i	-3.4	i	i	i
COc1cc(CNCc2ccccn2)ccc1OCC(N)=O	i	i	2.1	i	i	i
Cc1cc(C)c(S(=O)(=O)N2CCN(C(=O)c3cccs3)CC2)c(C)c1	i	i	-0.82	i	i	i
Nc1nc(C(F)(F)F)cc(=O)n1N	i	i	0	i	i	i
COc1ccc(F)cc1CN1CCN(C(=O)CCC(=O)Nc2nnc(C(C)C)s2)CC1	i	69*	2	i	i	i
COC(=O)[C@@]1(Cc2ccc(F)cc2)[C@H]2c3cc(C(=O)N(C)C)n(CCc4ccccn4)c3C[C@H]2CN1C(=O)c1ccccc1	i	143*	1	i	i	i
O=C(Nc1ccccc1-c1ccccc1)c1ccc(=O)[nH]n1	i	i	-0.33	i	i	i
COC(=O)C1=C(C)N(Cc2ccccc2)C(=NCc2cc(OC)c(OC)c(OC)c2)N[C@H]1c1ccccc1	i	i	-4	i	i	i
CCOc1cc(/C=C(\C#N)C(=O)Nc2cccc(C(=O)O)c2)cc(Br)c1OC(=O)c1ccc(OC)cc1	i	i	-5.3*	i	i	22*
N#Cc1cc2sc3nc4ccccc4n3c2cc1C#N	i	i	-0.31	i	i	i
COCCN(C(=O)CSc1nnc(-c2ccc(C(C)(C)C)cc2)n1N)c1c(N)n(CC(C)C)c(=O)[nH]c1=O	i	i	0.06	i	i	i
C=CCOc1cccc(C(=O)N2CCCC(CNS(=O)(=O)c3cccs3)C2)c1 (configuration not stated)	i	i	0.07	i	i	i
Cc1ccsc1C(=O)N1CCN(c2ncc(C(F)(F)F)cc2Cl)CC1	i	i	1.4	i	i	i
CCOC(=O)C1=NN(C(=O)COc2ccccc2)C(O)(c2ccc(Br)cc2)C1 (configuration not stated)	i	47*	0.05	i	i	i
OCCCc1nc2ccccc2n1CCc1ccccc1	.	i	-1	i	i	i
O=C(c1ccccc1)c1coc2ccc(O)c(CN3CCOCC3)c12	i	i	-6.3*	i	i	i

High-throughput results from PubChem.
